Source: PubChem BioAssay
Calls of active or inactive are those of the source. Unless noted, no stated cut-off is given here; in the data, active means inhibition above about 30%; inactive means the rest.

What was measured:
[1] = reducers of endogenous Her2 protein level, primary screen, SKBR3 breast tumor cells, AlphaScreen, ATP viability (AID 461;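 active means Her2 level under about 52% in both replicate screens, with viability over 70% of control, limit read from the data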;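 on Her2 level: lower value means less Her2 protein in the cells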;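 on viability: percent of carrier control wells set as 100% viability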); details: 18-24 h, measured here: SKBR3 viability, ATP luminescence, at 10 µM
[2] = target: Receptor tyrosine-protein kinase erbB-2 (Homo sapiens) (UniProt P04626); experiment: as above; details: 18-24 h, at 10 µM, stronger effect = lower value
Receptor tyrosine-protein kinase erbB-2 (Homo sapiens), sequence (P04626 whole entry, looked up): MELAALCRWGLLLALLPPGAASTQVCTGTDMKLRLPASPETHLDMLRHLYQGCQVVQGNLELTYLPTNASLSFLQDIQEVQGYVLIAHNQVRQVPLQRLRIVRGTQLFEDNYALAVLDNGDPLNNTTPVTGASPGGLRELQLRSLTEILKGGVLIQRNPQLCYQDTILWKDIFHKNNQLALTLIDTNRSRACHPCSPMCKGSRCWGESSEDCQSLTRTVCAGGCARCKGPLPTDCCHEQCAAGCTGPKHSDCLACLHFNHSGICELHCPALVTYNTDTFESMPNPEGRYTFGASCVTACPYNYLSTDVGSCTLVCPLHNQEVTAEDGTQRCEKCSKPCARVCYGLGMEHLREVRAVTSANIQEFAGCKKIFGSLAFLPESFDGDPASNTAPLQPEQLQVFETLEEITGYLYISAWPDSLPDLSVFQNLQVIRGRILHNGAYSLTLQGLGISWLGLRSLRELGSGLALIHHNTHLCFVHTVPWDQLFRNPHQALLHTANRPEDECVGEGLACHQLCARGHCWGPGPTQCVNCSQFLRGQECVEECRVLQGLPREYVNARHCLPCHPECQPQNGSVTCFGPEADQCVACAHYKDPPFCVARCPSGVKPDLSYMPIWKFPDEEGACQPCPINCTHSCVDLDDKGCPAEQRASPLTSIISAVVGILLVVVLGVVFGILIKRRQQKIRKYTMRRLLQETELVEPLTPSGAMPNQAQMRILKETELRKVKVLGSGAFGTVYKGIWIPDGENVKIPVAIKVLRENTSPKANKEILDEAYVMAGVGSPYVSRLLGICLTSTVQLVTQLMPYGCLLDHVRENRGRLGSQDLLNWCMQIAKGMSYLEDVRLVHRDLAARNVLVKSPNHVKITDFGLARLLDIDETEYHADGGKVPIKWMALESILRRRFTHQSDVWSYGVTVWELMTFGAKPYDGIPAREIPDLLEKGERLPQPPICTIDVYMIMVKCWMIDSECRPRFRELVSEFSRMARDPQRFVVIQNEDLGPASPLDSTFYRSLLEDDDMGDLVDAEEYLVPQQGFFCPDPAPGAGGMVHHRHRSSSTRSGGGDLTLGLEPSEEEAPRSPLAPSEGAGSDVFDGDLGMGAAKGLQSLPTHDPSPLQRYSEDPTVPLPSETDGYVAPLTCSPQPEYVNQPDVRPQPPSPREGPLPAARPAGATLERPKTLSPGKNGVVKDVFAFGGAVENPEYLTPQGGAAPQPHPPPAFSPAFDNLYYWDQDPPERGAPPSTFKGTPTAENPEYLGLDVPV

[3] = SK-BR-3 cell growth inhibitors, pilot screen, 24 h, human (AID 572;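 active means viability at or below 10% of carrier control in both of two separate runs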;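 further: compound exposure lasted between 18 and 24 h rather than exactly 24 h; 100% = carrier-treated control wells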); details: SK-BR-3 viability, CellTiter-Glo luminescence, at 10 µM, stronger effect = lower value
[4] = HUVEC growth inhibition – cell-based, human, primary screen (AID 575;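 active means viability at or below 30% in both replicate assays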;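 further: 100% = median of untreated cell wells with 0.1% DMSO on each plate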); details: HUVEC proliferation, CellTiter-Glo luminescence, 72 h; at 10 µM; stronger effect = lower value
Method in brief: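 material = primary HUVEC, no more than 12 passages | input = 1250 cells per well | controls = vehicle and MePR control wells | measured by = CTG luminescence | times = 72 h compound incubation | format = collagen-coated 384-well format | read-out = % viability vs DMSO wells | doses = single 10 µM dose, 0.1% DMSO, from 5x medium stock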

[5] = growth inhibitors of H69AR lung tumor, primary screen, human, duplicate replicates (AID 580;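 active means viability at or under a set limit in both replicates, limit being median viability minus 3 SD, cut at about 48% in these data, passing the limit was not always enough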;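 further: 100% = mean luminescence of untreated wells and 0% = no signal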); details: H69AR lung tumor cells viability, ATP luminescence, 72 h; at 10 µM; stronger effect = lower value
[6] = reversal of MRP1-mediated doxorubicin resistance, pilot screen, H69AR cells, doxorubicin co-treatment (AID 601;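 active means viability loss from added drug above about 55%, and viability with drug at most 40%, in both replicates, limit read from the data, passing the limit was not always enough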); details: CellTiter-Glo, 72 h, at 10 µM; for differential viability (reversal): stronger effect = higher value
[7] = 384-well plate pilot, post-Golgi transport modulator project, inhibition of yeast transport mutant growth (AID 636; in the data active means inhibition above about 31%); details: absorbance 615 nm, about 18 h, stronger effect = higher value
[8] = growth suppression of yeast trafficking mutant, preliminary HTS, modulators of trafficking downstream of Golgi apparatus project, 1536-format plate, OD 615 nm (AID 637); details: yeast transport mutant growth, absorbance 615 nm, 18 h; stronger effect = higher value
[9] = H69AR cells + 2 uM doxorubicin, measured here: viability with 2 uM doxorubicin, stronger effect = lower value
[10] = H69AR cells, compound alone cytotoxicity

| SMILES | viability [1] | Her2 level [2] | viability [3] | viability [4] | viability [5] | differential viability (reversal) ([6]; H69AR cells + 2 uM doxorubicin) | viability [6, 9] | viability [6, 10] | inhibition [7] | inhibition [8] |
| --- | --- | --- | --- | --- | --- | --- | --- | --- | --- | --- |
| CC1(C)Cc2c(sc3c2C2=NCCN2C=N3)CO1 | 111% | 104% (inactive) | 111% (inactive) | 91.5% (inactive) | 90.9% (inactive) | 1.75% (inactive) | 89.2% | 90.9% | -3.82% (inactive) | -4.55% (inactive) |
| CC(C)(C)OC(=O)N1CCC(C(=O)N[C@H](Cc2ccccc2)C(=O)O)CC1 | 101% | 93.5% (inactive) | 101% (inactive) | 108% (inactive) | 98.2% (inactive) | 3.02% (inactive) | 95.1% | 98.2% | -10.4% (inactive) | 3.5% (inactive) |
| c1ccc2c(c1)Cn1c-2nc2ccccc21 | 114% | 95% (inactive) | 114% (inactive) | 120% (inactive) | 78.4% (inactive) | -1.54% (inactive) | 79.9% | 78.4% | -6.35% (inactive) | 1% (inactive) |
| CCn1c(=O)cc(SCC(=O)N2CCN(C3CCCCC3)CC2)c2ccccc21 | 88.5% | 77% (inactive) | 88.5% (inactive) | 79.2% (inactive) | 83.5% (inactive) | 7.01% (inactive) | 76.5% | 83.5% | -0.92% (inactive) | 0.18% (inactive) |
| CCOC(=O)C1(C)NC(c2ccc(OC)c(OC)c2)C2C(=O)N(CC)C(=O)C21 (stereo not given) | 96.5% | 106% (inactive) | 96.5% (inactive) | 89.2% (inactive) | 101% (inactive) | 7.14% (inactive) | 93.8% | 101% | -0.41% (inactive) | -1.27% (inactive) |
| O=C1N2c3ccccc3CCc3cccc(c32)C1(O)C(F)(F)F (stereo not given) | 94.5% | 90.5% (inactive) | 94.5% (inactive) | 96.4% (inactive) | 95.7% (inactive) | 0.66% (inactive) | 95% | 95.7% | -5.87% (inactive) | 6.56% (inactive) |
| CCOC(=O)c1ccc(NC(=O)COc2ccc(-n3cnnn3)cc2)cc1 | 124% | 95% (inactive) | 124% (inactive) | 96.8% (inactive) | 89% (inactive) | 1.81% (inactive) | 87.2% | 89% | -4.13% (inactive) | -1.43% (inactive) |
| O=C(CSc1nnc(Cc2cccs2)n1Cc1ccco1)Nc1cccc(Cl)c1 | 82.5% | 64% (inactive) | 82.5% (inactive) | 73.4% (inactive) | 87% (inactive) | -8.62% (inactive) | 95.6% | 87% | -3.38% (inactive) | -7.5% (inactive) |
| CC(=O)C1=C(O)C(=O)N(Cc2ccco2)C1c1ccc2c(c1)OCO2 (stereo not given) | 108% | 84.5% (inactive) | 108% (inactive) | 119% (inactive) | 112% (inactive) | 7.12% (inactive) | 105% | 112% | -5.07% (inactive) | 0.48% (inactive) |
| Cn1cc(Br)c(C(=O)NC2CCCCC2)n1 | 102% | 112% (inactive) | 102% (inactive) | 96.7% (inactive) | 94.3% (inactive) | 3.45% (inactive) | 90.9% | 94.3% | 3.33% (inactive) | 0.79% (inactive) |
| O=C(N1CCCCCC1)N1CCN(S(=O)(=O)N2CCCCC2)CC1 | 101% | 91.5% (inactive) | 101% (inactive) | 99.5% (inactive) | 94% (inactive) | -5.71% (inactive) | 99.7% | 94% | -2.76% (inactive) | -2.26% (inactive) |
| CC1(C)Cc2c(c(-c3ccccc3)nc(N3CCCC3)c2C(N)=O)CO1 | 106% | 97.5% (inactive) | 106% (inactive) | 92.3% (inactive) | 87% (inactive) | 4.6% (inactive) | 82.4% | 87% | -1.95% (inactive) | 1.15% (inactive) |
| COc1cc(Br)cc(/C=N/c2ncn[nH]2)c1O | 134% | 89% (inactive) | 134% (inactive) | 35.2% (inactive) | 86.6% (inactive) | -17.5% (inactive) | 104% | 86.6% | -4.81% (inactive) | -3.44% (inactive) |
| O=C(O)c1cc(/C=N\O)ccc1OCc1ccccc1 | 114% | 106% (inactive) | 114% (inactive) | 95.9% (inactive) | 103% (inactive) | 11.7% (inactive) | 91.2% | 103% | -5.33% (inactive) | 1.29% (inactive) |
